zVAD death inh: inhibitors of zVAD-triggered necroptosis, primary screen, L929 cells; L929 zVAD necroptosis rescue, ATP luminescence, 24 h; with zVAD 60 µM; viability rescue, % at 10 µM; 220,000 compounds, 0.38% hits; AID 1377, 2008;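 active = activation, scaled between plate controls, above about 75%, limit read from the data; inactive = activation under that limit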;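 note: 0% = zVAD with DMSO and 100% = DMSO alone without zVAD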
STAT3 act-1: IL-6 driven STAT3 reporter potentiators, primary screen, U3A cells, luciferase, luminescence, MLSCN library; IL-6 STAT3-luciferase reporter; 100% = signal with IL-6 EC80 alone; activation (% of control), % at 5.6 µM; 190,000 compounds, 0.91% hits;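 active = activation above the screen-wide mean of compound activation plus 3 SD, cut at about 130% in these data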;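 note: 0% = background luminescence of wells with medium and substrate only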
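Test system: Human STAT1-deficient U3A cells with stable STAT3-luciferase reporter | Also added: Interleukin-6, 33 ng/mL | Timing: Compound pre-incubation 1 h before IL-6, then 6 h stimulation at 37 °C | Technique: Luciferase reporter luminescence | Read-out: Percent of IL-6-only median luminescence | Benchmarks: IL-6-only wells as 100% reference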
TNF necrop inh: inhibitors of TNF-alpha triggered necroptosis, primary screen, cell-based, Jurkat FADD-/-, single concentration; activation (protection from cell death), % at 10 µM; Jurkat FADD-/- TNF necroptosis rescue, ATP luminescence, 24 h; 0 = TNF only, 100 = no-TNF cells; 220,000 compounds, 0.068% hits; AID 463075, 2010;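 active = activation, meaning protection from cell death, of at least 50% relative to plate controls; inactive = activation below 50%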;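 note: necroptosis triggered by 40 ng/mL TNF-alpha added together with compound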
STAT3 inh: IL-6 driven STAT3 reporter inhibitors, primary screen, U3A cells, luciferase, luminescence, MLSCN library; IL-6 STAT3-luciferase reporter; host cell line lacks STAT1; inhibition, % at 5.5 µM; 190,000 compounds, 0.89% hits; AID 862, 2007;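 active = inhibition above the mean inhibition across all screened compounds plus 3 SD, cut at about 44% in these data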;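 note: 0% = DMSO only wells and 100% = 100 µM nifuroxazide control wells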
STAT1 blocker: STAT1 signaling inhibitors, primary screen, cell-based, HTS, luciferase reporter. NIH 3T3 STAT1-luciferase reporter, IFN-gamma, luminescence. inhibition, % at 5.5 µM. 200,000 compounds, 0.35% hits;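 active = inhibition above a set limit, the mean inhibition across all tested compounds plus 3 SD, cut at about 34% in these data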;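 note: 0% = IFN-gamma with DMSO and 100% = IFN-gamma with 300 µM nifuroxazide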
STAT3 act-2: STAT3 reporter potentiators, retest of hits, confirmation, U3A cells, luciferase, luminescence; potentiation (% of control), % at 5.7 µM; shares compounds with STAT3 act-1; 1,200 compounds, 64% hits; IL-6 potentiation; U3A cells lack STAT1; 100 means same as IL-6 alone;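 active = percent activation of the STAT3 luciferase reporter above a set limit taken from the earlier primary screen, cut at about 130% in these data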;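 note: 0% = background signal of medium plus substrate and 100% = median of IL-6 with DMSO wells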
NFkB act 2: NF-kB reporter activators in human cells, counter-screen for STAT3 activator project; shares compounds with STAT3 act-1; activation (% of control), % at 5.7 µM; NF-kappaB reporter activation; 1,200 compounds, 11% hits; in the data active = activation above about 120%;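 note: reporter induced by TNF-alpha stimulation; 100% = median of stimulated DMSO wells and 0% = no signal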
STAT1 act: STAT1 reporter activators, IFN-gamma induced, counter-screen for STAT3 activator project, cell-based, NIH 3T3, luciferase luminescence | AID 1318, 2008 | shares compounds with STAT3 act-1 | NIH 3T3 STAT1-luciferase reporter | 1,200 compounds, 13% hits | activation (% of control), % at 5.7 µM;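 active = activation above the solvent-only control well mean plus 3 SD, set per screening run, cut at about 120% in these data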;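 note: 100% = IFN-gamma with DMSO median signal so 100% means no change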
An asterisk follows results filed as active; nt = no result given. Most compounds without a hit are left out; they make up all but 2.1% or so of the library.

SMILES | zVAD death inh | STAT3 act-1 | TNF necrop inh | STAT3 inh | STAT1 blocker | STAT3 act-2 | NFkB act 2 | STAT1 act
CCN1CCN(C(=O)CN(C)S(=O)(=O)c2ccc(OC)c(C)c2)CC1 | 0 | 106 | -1 | 0 | -3 | nt | nt | nt
CC(=O)Nc1nc2cc3c(cc2s1)OCO3 | 0 | 97 | 0 | 12 | -16 | nt | nt | nt
CCn1c(=O)c(C(=O)Nc2ccccc2C)c(O)c2ccccc21 | 0 | 140* | -2 | -44 | -8 | 141* | 111 | 115
CCc1nc2c(c(=O)c3ccccc3n2C)c(=O)n1CCc1ccc(OC)cc1 | 8 | 144* | -7 | -52 | -11 | 202* | 92 | 113
Cc1cc(C)c(Cn2c(=O)n(CCCC(=O)NCc3ccco3)c(=O)c3sccc32)c(C)c1 | 0 | 100 | -2 | 5 | -2 | nt | nt | nt
CCCS(=O)(=O)NCc1cn2c(C)csc2n1 | 2 | 113 | 3 | -11 | -24 | nt | nt | nt
Cc1ccccc1OCC(=O)Nc1cccc2nsnc12 | 1 | 150* | -1 | -57 | 8 | 129 | 110 | 107
CCNC(=O)COC(=O)/C=C/c1ccccc1[N+](=O)[O-] | 0 | 92 | 0 | 6 | 16 | nt | nt | nt
Cc1ccc2c(c1)NCC(C(=O)NCc1ccccc1)O2 (centres undefined) | nt | 98 | 2 | 2 | 3 | nt | nt | nt
O=C(NCC1CCCO1)c1ccc(COc2ccc(F)cc2)o1 (centres undefined) | 0 | 138* | -1 | -44 | -21 | 99 | 103 | 98
CSCC[C@H](NC(=O)OC(C)(C)C)c1nnc(SCc2cccc(F)c2)o1 | 1 | 142* | 0 | -42 | -6 | 100 | 112 | 109
COc1ccc(/C=N/NC(=O)c2[nH]c3ccc(Br)cc3c2-c2ccccc2)c(C(=O)O)c1OC | 0 | nt | 2 | nt | nt | nt | nt | nt
CCS(=O)(=O)Nc1c(C(=O)OC)[nH]c2ccccc12 | 0 | 139* | 3 | -42 | 15 | 119 | 97 | 92
Cc1ccc(CC(=O)Nc2nc3c(s2)CCCC3)cc1 | 2 | 141* | 1 | -49 | -6 | 137* | 103 | 114
CCOc1ccc(Nc2cc(C)nc(-n3nc(C)cc3C)n2)cc1 | 0 | 106 | -12 | -3 | 4 | nt | nt | nt
Cc1nc(COC(=O)c2cc(O)c3ccccc3c2O)cs1 | 1 | 140* | -3 | -51 | 8 | 127 | 100 | 89
O=C(Oc1ccccc1[N+](=O)[O-])c1cccnc1 | 0 | 102 | -4 | 5 | -2 | nt | nt | nt
O=C(Oc1c(Cl)cc(Cl)c2ccccc12)N1CCCC1 | 0 | 143* | -1 | -44 | 10 | 151* | 112 | 107
CCCCCSc1ncccc1C(=O)O | 1 | nt | 2 | nt | nt | nt | nt | nt
CCOC(=O)CNC(=O)CSc1nc2nc(C)c(Br)cc2[nH]1 | 0 | 106 | 0 | -3 | 6 | nt | nt | nt
CCCCCCn1c(=O)c(C(=O)N/N=C/c2cccc(F)c2)c(O)c2ccccc21 | 5 | 102 | -1 | -1 | 0 | nt | nt | nt
O=c1oc(-c2cccs2)nc2scc(-c3cccs3)c12 | -1 | 140* | -4 | -43 | -6 | 123 | 114 | 116
CCOc1cc(/C=N\Nc2ccc([N+](=O)[O-])cc2)ccc1OCC(=O)Nc1ccc(C)c(C)c1 | 0 | 103 | -3 | 6 | -2 | nt | nt | nt
CCc1nnc(NC(=O)CCC(=O)NC2CCCc3ccccc32)s1 (centres undefined) | 1 | 97 | 0 | 1 | 0 | nt | nt | nt

Screens: PubChem BioAssay, several laboratories
